Measured values published in ChEMBL document CHEMBL4049410, “Novel benzimidazolyl tetrahydroprotoberberines: Design, synthesis, antimicrobial evaluation and multi-targeting exploration” (2017).
≈ marks a conversion by molar mass, not a printed value.

Experiments:
[1] = tested on: Bacillus subtilis; assay: Antibacterial activity against Bacillus subtilis after 24 hrs by two-fold serial dilution assay; assay type: functional
Procedure, shortened: (§1)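 Twofold serial broth dilution following NCCLS guidance, with Chloromycin, Norfloxacin and Fluconazole as positive controls. MIC in μM is the lowest concentration giving complete inhibition of visible bacterial or fungal growth.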

[2] = tested on: Micrococcus luteus; assay: Antibacterial activity against Micrococcus luteus ATCC 4698 after 24 hrs by two-fold serial dilution assay; assay type: functional, NCTC 2665; procedure, shortened: as §1
[3] = tested on: Staphylococcus aureus; assay: Antibacterial activity against Staphylococcus aureus ATCC 25923 after 24 hrs by two-fold serial dilution assay; assay type: functional; procedure, shortened: as §1
[4] = tested on: Escherichia coli; assay: Antibacterial activity against Escherichia coli JM109 after 24 hrs by two-fold serial dilution assay; assay type: functional; procedure, shortened: as §1
[5] = tested on: Escherichia coli; assay: Antibacterial activity against Escherichia coli DH52 after 24 hrs by two-fold serial dilution assay; assay type: functional; procedure, shortened: as §1
[6] = tested on: Pseudomonas aeruginosa; assay: Antibacterial activity against Pseudomonas aeruginosa after 24 hrs by two-fold serial dilution assay; assay type: functional; procedure, shortened: as §1
[7] = tested on: Proteus vulgaris; assay: Antibacterial activity against Bacillus proteus ATCC 13315 after 24 hrs by two-fold serial dilution assay; assay type: functional; procedure, shortened: as §1
[8] = tested on: Pichia norvegensis; assay: Antifungal activity against Candida mycoderma after 24 hrs by two-fold serial dilution assay; assay type: functional; procedure, shortened: as §1
[9] = tested on: Cyberlindnera jadinii; assay: Antifungal activity against Candida utilis after 24 hrs by two-fold serial dilution assay; assay type: functional; procedure, shortened: as §1
[10] = tested on: Saccharomyces cerevisiae; assay: Antifungal activity against Saccharomyces cerevisiae after 24 hrs by two-fold serial dilution assay; assay type: functional; procedure, shortened: as §1
[11] = tested on: Aspergillus flavus; assay: Antifungal activity against Aspergillus flavus after 24 hrs by two-fold serial dilution assay; assay type: functional; procedure, shortened: as §1
[12] = tested on: Candida albicans; assay: Antifungal activity against Candida albicans ATCC 76615 after 24 hrs by two-fold serial dilution assay; assay type: functional; procedure, shortened: as §1
[13] = tested on: Staphylococcus aureus; assay: Antibacterial activity against methicillin-resistant Staphylococcus aureus N315 after 24 hrs by two-fold serial dilution assay; assay type: functional
[14] = tested on: Shigella dysenteriae; assay: Antibacterial activity against Shigella dysenteriae after 24 hrs by two-fold serial dilution assay; assay type: functional
[15] = tested on: Salmonella typhi; assay: Antibacterial activity against Bacillus typhi after 24 hrs by two-fold serial dilution assay; assay type: functional, Salmonella enterica subsp. enterica serovar Typhi
[16] = Staphylococcus aureus, ATCC 25923, 24 h, read-out: MIC
[17] = Escherichia coli, DH52, 24 h, read-out: MIC
[18] = Saccharomyces cerevisiae, 24 h, read-out: MIC
[19] = Staphylococcus aureus, N315, 24 h, read-out: MIC
[20] = Bacillus subtilis, 24 h, read-out: MIC
[21] = Micrococcus luteus, NCTC 2665, 24 h, read-out: MIC
[22] = Escherichia coli, JM109, 24 h, read-out: MIC
[23] = Shigella dysenteriae, 24 h, read-out: MIC
[24] = Pseudomonas aeruginosa, 24 h, read-out: MIC
[25] = Proteus vulgaris, ATCC 13315, 24 h, read-out: MIC
[26] = Pichia norvegensis, 24 h, read-out: MIC
[27] = Williopsis jadinii, 24 h, read-out: MIC
[28] = Candida albicans, ATCC 76615, 24 h, read-out: MIC
[29] = Salmonella enterica, 24 h, read-out: MIC
[30] = Aspergillus flavus, 24 h, read-out: MIC

SMILES | MIC [1] [µM] | MIC [2] [µM] | MIC [3, 16] [µM] | MIC [4] [µM] | MIC [5, 17] [µM] | MIC [6] [µM] | MIC [7] [µM] | MIC [8] [µM] | MIC [9] [µM] | MIC [10, 18] [µM] | MIC [11] [µM] | MIC [12] [µM] | MIC [13, 19] [µM] | MIC [1, 20] [µM] | MIC [4, 22] [µM] | MIC [14, 23] [µM] | MIC [6, 24] [µM] | MIC [8, 26] [µM] | MIC [12, 28] [µM] | MIC [5] [µM] | further results
COc1cc(-c2nc3ccccc3n2Cc2ccc(F)cc2)c2c(c1O)CN1CCc3cc4c(cc3C1C2)OCO4 (stereo unspecified) | 20.1 (≈ 11 µg/mL) | 40.1 (≈ 22 µg/mL) | 60.2 (≈ 33.1 µg/mL) | 25.1 (≈ 13.8 µg/mL) | 100 (≈ 55.1 µg/mL) | 25.1 (≈ 13.8 µg/mL) | 25.1 (≈ 13.8 µg/mL) | 25.1 (≈ 13.8 µg/mL) | 60.2 (≈ 33.1 µg/mL) | 20.1 (≈ 11 µg/mL) | 50.2 (≈ 27.6 µg/mL) | 25.1 (≈ 13.8 µg/mL) | – | – | – | – | – | – | – | – | –
COc1cc(-c2nc3ccccc3n2Cc2ccccc2F)c2c(c1O)CN1CCc3cc4c(cc3C1C2)OCO4 (stereo unspecified) | – | – | – | – | 38.8 (≈ 21.3 µg/mL) | – | – | – | – | 58.2 (≈ 32 µg/mL) | 24.3 (≈ 13.4 µg/mL) | – | 24.3 (≈ 13.4 µg/mL) | 48.5 (≈ 26.7 µg/mL) | 29.1 (≈ 16 µg/mL) | 48.5 (≈ 26.7 µg/mL) | 58.2 (≈ 32 µg/mL) | 19.4 (≈ 10.7 µg/mL) | 24.3 (≈ 13.4 µg/mL) | – | MIC [2, 21]: 29.1 µM (≈ 16 µg/mL); MIC [3]: 58.2 µM (≈ 32 µg/mL); MIC [7, 25]: 38.8 µM (≈ 21.3 µg/mL); MIC [9, 27]: 9.7 µM (≈ 5.33 µg/mL)
COc1cc(-c2nc3ccccc3n2CCCCCCn2c3ccccc3c3ccccc32)c2c(c1O)CN1CCc3cc4c(cc3C1C2)OCO4 (stereo unspecified) | – | 741.1 (≈ 512 µg/mL) | – | – | – | – | 617.6 (≈ 427 µg/mL) | – | – | 741 (≈ 512 µg/mL) | 617.6 (≈ 427 µg/mL) | – | 618 (≈ 427 µg/mL) | 741 (≈ 512 µg/mL) | 618 (≈ 427 µg/mL) | – | 741 (≈ 512 µg/mL) | 618 (≈ 427 µg/mL) | 247 (≈ 171 µg/mL) | 617.6 (≈ 427 µg/mL) | MIC [9, 27]: 618 µM (≈ 427 µg/mL)
COc1cc(-c2nc3ccccc3n2Cc2ccc(Cl)cc2)c2c(c1O)CN1CCc3cc4c(cc3C1C2)OCO4.Cl (stereo unspecified) | 134 | 535.9 | – | 535.9 | – | 535.9 | 535.9 | 267.9 | 535.9 | – | 669.8 | 401.9 | – | – | – | – | – | – | – | 669.8 | MIC [3]: 267.9 µM; MIC [15]: 201 µM; MIC [10]: 803.8 µM
COc1cc(-c2nc3ccccc3n2Cc2cccc(F)c2)c2c(c1O)CN1CCc3cc4c(cc3C1C2)OCO4 (stereo unspecified) | 19.4 (≈ 10.7 µg/mL) | 19.4 (≈ 10.7 µg/mL) | 48.5 (≈ 26.7 µg/mL) | 29.1 (≈ 16 µg/mL) | – | 48.5 (≈ 26.7 µg/mL) | 38.8 (≈ 21.3 µg/mL) | – | 48.5 (≈ 26.7 µg/mL) | 24.3 (≈ 13.4 µg/mL) | 24.3 (≈ 13.4 µg/mL) | – | – | – | – | 116 (≈ 64 µg/mL) | – | 48.5 (≈ 26.7 µg/mL) | 48.5 (≈ 26.7 µg/mL) | 38.8 (≈ 21.3 µg/mL) | MIC [13]: 12.2 µM (≈ 6.71 µg/mL)
COc1cc(C=O)c2c(c1O)CN1CCc3cc4c(cc3C1C2)OCO4 (stereo unspecified) | – | – | 724 (≈ 256 µg/mL) | – | 242 (≈ 85.3 µg/mL) | – | – | – | – | 362 (≈ 128 µg/mL) | – | – | 302 (≈ 107 µg/mL) | 483 (≈ 171 µg/mL) | 242 (≈ 85.3 µg/mL) | 121 (≈ 42.7 µg/mL) | 302 (≈ 107 µg/mL) | 242 (≈ 85.3 µg/mL) | 151 (≈ 53.3 µg/mL) | – | MIC [2, 21]: 302 µM (≈ 107 µg/mL); MIC [15, 29]: 302 µM (≈ 107 µg/mL); MIC [7, 25]: 483 µM (≈ 171 µg/mL); MIC [9, 27]: 302 µM (≈ 107 µg/mL); MIC [11, 30]: 151 µM (≈ 53.3 µg/mL)
COc1cc(-c2nc3ccccc3n2Cc2cccc(Cl)c2)c2c(c1O)CN1CCc3cc4c(cc3C1C2)OCO4 (stereo unspecified) | – | – | 23.6 (≈ 13.4 µg/mL) | – | 75.4 (≈ 42.7 µg/mL) | – | – | – | – | 47.1 (≈ 26.7 µg/mL) | – | – | 56.5 (≈ 32 µg/mL) | 47.1 (≈ 26.7 µg/mL) | 4.7 (≈ 2.66 µg/mL) | 23.6 (≈ 13.4 µg/mL) | 28.3 (≈ 16 µg/mL) | 18.9 (≈ 10.7 µg/mL) | 37.7 (≈ 21.3 µg/mL) | – | MIC [2, 21]: 28.3 µM (≈ 16 µg/mL); MIC [15, 29]: 4.7 µM (≈ 2.66 µg/mL); MIC [7, 25]: 47.1 µM (≈ 26.7 µg/mL); MIC [9, 27]: 9.4 µM (≈ 5.32 µg/mL); MIC [11, 30]: 18.9 µM (≈ 10.7 µg/mL)
COc1cc(-c2nc3ccccc3n2Cc2ccc(F)cc2)c2c(c1O)CN1CCc3cc4c(cc3C1C2)OCO4.Cl (stereo unspecified) | 182 | 182 | – | 182 | – | 182 | 182 | 218.4 | 182 | – | 182 | 182 | – | – | – | – | – | – | – | 182 | MIC [3]: 109.2 µM; MIC [14]: 145.6 µM; MIC [10]: 36.4 µM
COc1cc(-c2nc3ccccc3n2Cc2ccccc2F)c2c(c1O)CN1CCc3cc4c(cc3C1C2)OCO4.Cl (stereo unspecified) | 33.5 | 20.9 | – | 20.9 | – | 67 | 20.9 | 10.5 | 12.6 | – | 803.8 | 20.9 | – | – | – | – | – | – | – | 20.9 | MIC [14]: 50.2 µM; MIC [15]: 6.3 µM; MIC [10]: 83.8 µM
O=C(N[C@H](CO)[C@H](O)c1ccc([N+](=O)[O-])cc1)C(Cl)Cl [CHLORAMPHENICOL] | – | – | 41.3 (≈ 13.3 µg/mL) | – | 66 (≈ 21.3 µg/mL) | – | – | – | – | – | – | – | 41.3 (≈ 13.3 µg/mL) | 82.5 (≈ 26.7 µg/mL) | 82.5 (≈ 26.7 µg/mL) | 99 (≈ 32 µg/mL) | 99 (≈ 32 µg/mL) | – | – | – | MIC [2, 21]: 20.7 µM (≈ 6.69 µg/mL); MIC [15, 29]: 82.5 µM (≈ 26.7 µg/mL); MIC [7, 25]: 99 µM (≈ 32 µg/mL)
